Results on 14 compounds are retold here after ChEMBL document CHEMBL1157127, “Aplysinopsin analogs: Synthesis and anti-proliferative activity of substituted (Z)-5-(N-benzylindol-3-ylmethylene)imidazolidine-2,4-diones” (Bioorg Med Chem, 2010).

Molecules are shown by their SMILES.

Common to all, as to assay type: functional, cell-based
In one assay the test system is MCF7. Briefly: Antiproliferative activity against human MCF7 cells after 24 hrs by trypan blue exclusion assay. To be noted: MCF7, 24 h. In short, it runs like this:
(§1)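 Cells from ATCC. MCF-7 and MDA-231 grown in DMEM with 10% FBS and 1% L-glutamine; A549 and H460 in RPMI 1640 with glutamine, glucose, HEPES, sodium pyruvate and 10% FBS; all at 37 °C, 5% CO2. Treated 24 h at 1, 5, 10, 20 and 40 µM, with DMSO vehicle control. Viability by trypan blue dye exclusion, mean ± SD of four wells.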

A further assay relates to NCI-H460. In words: Antiproliferative activity against human H460 cells after 24 hrs by trypan blue exclusion assay. To be noted: NCI-H460, 24 h. In short, it runs like this: as §1
A further assay has as its system A549. In words: Antiproliferative activity against human A549 cells after 24 hrs by trypan blue exclusion assay. To be noted: A549, 24 h. Put shortly:
as §1

Assay [1] in a line: Antiproliferative activity against human MDA231 cells after 24 hrs by trypan blue exclusion assay. Particulars: MDA-MB-231, 24 h. Put shortly: as §1

In general, IC50 refers to the concentration that inhibits the measured activity by half. Read a low IC50 as greater potency. With `O=C1NC(=O)/C(=C/c2cn(Cc3ccc(F)cc3)c3ccccc23)N1`, the IC50 in the assay on MCF7 was 22.3 µM; in the assay on NCI-H460 it was 16.3 µM; in the assay with A549, 27.8 µM; in assay [1], 32.8 µM.

Take `O=c1[nH]cc(F)c(=O)[nH]1` [FLUOROURACIL]: the IC50 with MCF7 was 15.2 µM; with NCI-H460, 2.7 µM; in the assay on A549, 5.4 µM; in assay [1], 3.5 µM.

As for `O=C1NC(=O)/C(=C/c2cn(Cc3ccc([N+](=O)[O-])cc3)c3ccccc23)N1`, the IC50 in the assay on MCF7 was 10.9 µM; with NCI-H460, over 40 µM; in the assay with A549 it was over 40 µM; in assay [1], 23.3 µM.

Turning to `O=C1NC(=O)/C(=C/c2cn(Cc3ccccc3)c3ccc(Br)cc23)N1`, the IC50 in the assay on MCF7 was 7.6 µM; with NCI-H460, over 40 µM; in the assay on A549, over 40 µM; in assay [1], 12.4 µM.

Regarding `COc1ccc2c(c1)c(/C=C1\NC(=O)NC1=O)cn2Cc1ccccc1`, the IC50 in the assay on MCF7 was 7.2 µM; in the assay with NCI-H460, 28.4 µM; in the assay on A549, over 40 µM; in assay [1], 7 µM.

Turning to `COc1ccc(Cn2cc(/C=C3\NC(=O)NC3=O)c3cc(Br)ccc32)cc1`, the IC50 in the assay with MCF7 was determined as 16.4 µM; with NCI-H460, 22.3 µM; in the assay on A549, 25.2 µM; in assay [1] it was 23.2 µM.

For `O=C1NC(=O)/C(=C/c2cn(Cc3ccccc3)c3ccc(Cl)cc23)N1`, the IC50 in the assay with MCF7 came out at 9.2 µM; in the assay on NCI-H460, 26.9 µM; with A549 it was 29.7 µM; in assay [1], 18 µM.

Take `Cc1ccc(Cn2cc(/C=C3\NC(=O)NC3=O)c3ccccc32)cc1`: the IC50 in the assay with MCF7 was 20.2 µM; in the assay on NCI-H460, 26.1 µM; in the assay with A549, 34.8 µM; in assay [1] it was 22.1 µM.

With `Cc1ccc2c(c1)c(/C=C1\NC(=O)NC1=O)cn2Cc1ccccc1`, the IC50 with MCF7 was determined as 5.2 µM; with NCI-H460, 14.6 µM; with A549, 27.7 µM; in assay [1] it was 20.1 µM.

Consider `O=C1NC(=O)/C(=C/c2cn(Cc3ccccc3Br)c3ccccc23)N1`, for which the IC50 in the assay with MCF7 stood at 4.4 µM; in the assay on NCI-H460 it was 16.9 µM; in the assay with A549, 39.5 µM; in assay [1] it was 21.8 µM.

`COC(=O)c1ccc(Cn2cc(/C=C3\NC(=O)NC3=O)c3ccccc32)cc1`: the IC50 in the assay with MCF7 is 15.4 µM; in the assay with NCI-H460, 30.8 µM; in the assay on A549, over 40 µM; in assay [1], 18.4 µM.

In the case of `O=C1NC(=O)/C(=C/c2cn(Cc3ccccc3)c3ccccc23)N1`, the IC50 in the assay with MCF7 is 27.3 µM; in the assay on NCI-H460, 14.2 µM; in the assay with A549, over 40 µM; in assay [1] it was 15.7 µM.

`O=C1NC(=O)/C(=C/c2cn(Cc3ccc(Cl)cc3)c3ccccc23)N1`: the IC50 in the assay on MCF7 stood at 21.4 µM; in the assay on NCI-H460, 25.4 µM; in the assay on A549, 25.4 µM; in assay [1] it was 25.3 µM.

Take `N#Cc1ccc(Cn2cc(/C=C3\NC(=O)NC3=O)c3ccccc32)cc1`: the IC50 is 14.1 µM with MCF7, 19.1 µM with NCI-H460, over 40 µM in the assay with A549 and 17.6 µM in assay [1].
